Reference: ChEMBL document CHEMBL1142516, “Design, synthesis, and structure-affinity relationships of novel series of sialosides as CD22-specific inhibitors” (J Med Chem, 2008)

What was measured:
[1] = biological target: T1, B-cell receptor CD22 (Homo sapiens, UniProt P20273); assay: Binding affinity to biotinylated human CD22-human IgG1 chimeric protein expressed in mouse J558LST6 cells by flow cytometry; format: cell-based
T1 sequence (P20273 whole entry): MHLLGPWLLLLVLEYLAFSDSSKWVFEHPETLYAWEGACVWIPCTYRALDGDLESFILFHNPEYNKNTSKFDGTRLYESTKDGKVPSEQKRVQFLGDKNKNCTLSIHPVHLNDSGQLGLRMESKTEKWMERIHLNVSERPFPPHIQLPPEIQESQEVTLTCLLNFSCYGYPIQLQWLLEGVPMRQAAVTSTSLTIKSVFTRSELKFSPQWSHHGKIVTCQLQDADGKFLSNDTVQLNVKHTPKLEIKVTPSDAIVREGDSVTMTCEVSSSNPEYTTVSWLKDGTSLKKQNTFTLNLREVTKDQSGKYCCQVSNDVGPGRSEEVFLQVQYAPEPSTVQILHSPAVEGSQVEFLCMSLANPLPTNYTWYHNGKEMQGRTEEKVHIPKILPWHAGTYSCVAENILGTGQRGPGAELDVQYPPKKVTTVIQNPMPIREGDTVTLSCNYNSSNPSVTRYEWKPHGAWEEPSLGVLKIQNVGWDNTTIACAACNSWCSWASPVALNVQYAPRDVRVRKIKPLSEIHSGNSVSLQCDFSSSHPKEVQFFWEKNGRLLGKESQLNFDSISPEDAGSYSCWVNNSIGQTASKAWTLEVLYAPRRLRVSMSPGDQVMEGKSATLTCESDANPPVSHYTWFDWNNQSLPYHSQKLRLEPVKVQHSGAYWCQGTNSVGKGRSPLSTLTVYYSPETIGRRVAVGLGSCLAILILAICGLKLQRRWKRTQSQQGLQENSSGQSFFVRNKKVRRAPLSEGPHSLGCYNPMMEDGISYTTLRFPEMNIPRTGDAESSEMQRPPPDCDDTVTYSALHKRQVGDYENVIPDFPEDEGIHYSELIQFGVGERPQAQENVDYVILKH
In short: (§1)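 IC50 from inhibition of CD22-Fc binding to alpha2,6-sialic acid on ST6GalI-transfected J558L mouse myeloma cells (J558LST6), incubated with CD22-Fc plus varied sialoside concentrations. Detection with Alexa Fluor 647-streptavidin, 30 min on ice, then flow cytometry. % binding = (A−B)/(C−B)×100 using MFI: A, sialoside sample; B, parent J558L; C, untreated J558LST6. IC50 taken as 50% binding inhibition; means of ≥3 independent determinations.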

[2] = Binding affinity to biotinylated mouse CD22-human IgG1 chimeric protein expressed in mouse J558LST6 cells by flow cytometry; format: cell-based; in short: as §1

| IC50 [1] [µM] | IC50 [2] [µM] | SMILES |
| --- | --- | --- |
| 550 | 833 | C[Si](C)(C)CCO[C@@H]1O[C@H](CO[C@]2(C(=O)O)C[C@H](O)[C@@H](NC(=O)CO)[C@H]([C@H](O)[C@H](O)CO)O2)[C@H](O)[C@H](O)[C@H]1O |
| 125 | 115 | COc1ccc(O[C@@H]2O[C@H](CO[C@]3(C(=O)O)C[C@H](O)[C@@H](NC(=O)CO)[C@H]([C@H](O)[C@H](O)CNC(=O)c4ccccc4)O3)[C@H](O)[C@H](O)[C@H]2O)cc1 |
| 148 | 497 | COc1ccc(O[C@@H]2O[C@H](CO[C@]3(C(=O)O)C[C@H](O)[C@@H](NC(=O)CO)[C@H]([C@H](O)[C@H](O)CO)O3)[C@H](O)[C@H](O)[C@H]2O)cc1 |
| 85 | 93.1 | COc1ccc(O[C@@H]2O[C@H](CO[C@]3(C(=O)O)C[C@H](O)[C@@H](NC(=O)CO)[C@H]([C@H](O)[C@H](O)CN)O3)[C@H](O)[C@H](O)[C@H]2O)cc1 |
